Data set [1] in a line: Apparent permeability across apical to basolateral side in human Caco-2 cells at 2 uM by LC-MS/MS analysis. It counts as ADME, cell-based. The gist of the method:
(§1)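 Caco-2 monolayers grown on permeable filters, used day 21. Drug solution 2 μM in prewarmed HBSS applied apical or basolateral, pH 7.4 both sides, 37 °C, stirring 500 rpm; 5 μM enalaprilat as integrity control. Receiver sampled at 30 min, donor sampled for mass balance; LC–MS/MS with warfarin internal standard.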

Data set [2] is described as follows: Efflux ratio of apparent permeability across […] side in human Caco-2 cells at 2 uM by LC-MS/MS analysis. The class given is ADME, cell-based. The settings on record: caco-2, 2 µM. The gist of the method:
as §1

For data set [3], the target named is T1, Cytochrome P450 3A4 (Homo sapiens, UniProt P08684). The experiment in a line: Inhibition of CYP3A4 in human liver microsomes using midazolam as substrate incubated for 10 mins in presence of NADPH by LC-MS/MS analysis. The class given is ADME, Microsome. The gist of the method: (§2)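 Human liver microsomes 0.2 mg/mL in 100 mM phosphate pH 7.4; compound final 1, 10 and 100 μM (1% DMSO). Substrates: midazolam 5 μM (10 min) or testosterone 50 μM (30 min). Started with NADPH, stopped with ice-cold acetonitrile containing internal standard; LC–MS/MS.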
T1 sequence (P08684 whole entry): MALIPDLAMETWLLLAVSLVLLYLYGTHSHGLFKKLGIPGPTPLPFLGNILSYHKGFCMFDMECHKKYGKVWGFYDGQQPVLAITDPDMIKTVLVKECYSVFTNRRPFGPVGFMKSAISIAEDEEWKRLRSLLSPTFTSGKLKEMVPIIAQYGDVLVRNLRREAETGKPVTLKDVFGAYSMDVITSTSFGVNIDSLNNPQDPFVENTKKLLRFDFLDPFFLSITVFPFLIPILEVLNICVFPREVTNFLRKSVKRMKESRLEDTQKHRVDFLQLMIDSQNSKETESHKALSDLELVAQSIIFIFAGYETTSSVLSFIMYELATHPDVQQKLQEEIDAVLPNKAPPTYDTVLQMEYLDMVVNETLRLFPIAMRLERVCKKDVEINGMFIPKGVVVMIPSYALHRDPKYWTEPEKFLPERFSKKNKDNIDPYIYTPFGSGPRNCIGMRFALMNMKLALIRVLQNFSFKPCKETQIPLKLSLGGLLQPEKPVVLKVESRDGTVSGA

Data set [4] has as its target T1, Cytochrome P450 3A4. The experiment in a line: Inhibition of CYP3A4 in human liver microsomes using testosterone as substrate incubated for 30 mins in presence of NADPH by LC-MS/MS analysis. The class given is ADME, Microsome. The gist of the method:
as §2

The nature of data set [5]: Cytotoxicity against human Calu-3 cells assessed as reduction in cellular ATP level incubated for 72 hrs by celltiter-glo assay. It counts as toxicity, cell-based. The settings on record: read-out: LD50. The gist of the method: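 Calu-3 cells (DMEM, 10% FBS) plated 10,000/well for 18 h, then medium switched to 2% FBS; eight twofold doses 250 down to […], compounds as imidazole salts in DMSO with IMD/DMSO controls.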

The nature of data set [6]: Therapeutic index, ratio of LD50 for human IMR-90 cells to IC50 for antimycobacterial activity against Mycobacterium tuberculosis Erdman. Conditions: read-out: TI. It counts as toxicity. The gist of the method:
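LD50 from 48 h MTT assay in HEK 293, BEAS-2B or IMR-90 cells divided by MABA IC50 against Mtb.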

Data set [7] deals with Mycobacterium tuberculosis. The experiment in a line: Inhibition of biofilm formation in Mycobacterium tuberculosis Erdman assessed as inhibition of biofilm pellicle formation at 2.5 to 50 uM pretreated for 3 weeks under low oxygen and further treated for 3 weeks under aerated condition in presence of 0.05% tyloxapol by optical density based analysis. The class given is functional, organism-based. The settings on record: dose 2.5-50 µM, time 6.0 weeks. The method, boiled down: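 Pellicle assay with 0.05% tyloxapol added to each well to prevent biofilm; otherwise Sauton's medium inoculated with Mtb plus compound, sealed airtight 3 weeks at 37 °C, 5% CO2, then opened for 3 weeks aerobic.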

In data set [8] the test system is Mycobacterium tuberculosis. The experiment in a line: Antimycobacterial activity against Mycobacterium tuberculosis H37Rv expressing GFP infected in mouse RAW264.7 cells assessed as inhibition of intracellular mycobacterial growth by measuring reduction in percentage of infected cells incubated for 5 days by SYTO 60 dye based automated high-content fluorescent microscopic analysis. The settings on record: time 5.0 day. It counts as functional, organism-based. The gist of the method:
(§3)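 RAW 264.7 macrophages infected with GFP-expressing H37Rv for 3 h at 37 °C with shaking, washed by centrifugation, then seeded at 20,000 cells/well onto compounds dispensed acoustically from DMSO stocks, DMSO backfill. Incubated 5 days at 37 °C, 5% CO2, stained with SYTO 60, four confocal images per well; percentage of infected cells and bacterial area per infected cell scored. IC50 from dose–response; four replicates.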

The subject of data set [9] is Mycobacterium tuberculosis. The experiment in a line: Antimycobacterial activity against Mycobacterium tuberculosis H37Rv expressing GFP infected in mouse RAW264.7 cells assessed as inhibition of intracellular mycobacterial growth by measuring reduction in bacterial area per infected cells incubated for 5 days by SYTO 60 dye based automated high-content fluorescent microscopic analysis. The class given is functional, organism-based. The settings on record: time 5.0 day. The method, boiled down: as §3

In a further data set the test system is RAW264.7. The experiment in a line: Cytotoxicity against mouse RAW264.7 cells assessed as reduction in cell viability at 0.01 to 10 uM incubated for 5 days by SYTO 60 dye based automated high-content fluorescent microscopic analysis. The settings on record: raw264.7, 120 h, dose 0.01-10 µM, time 5 day. The class given is toxicity. The gist of the method:
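RAW 264.7 cells in RPMI-1640 with 10% heat-inactivated FBS, 20,000 cells/well added to compounds acoustically dispensed from DMSO stocks, DMSO backfill; 5 days at 37 °C, 5% CO2. SYTO 60 staining, four confocal images per well, total cell number counted; dose–response plotted.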

Data set [10] concerns CYP3A4. The experiment in a line: Selectivity index, ratio of IC50 for CYP3A4 in human liver microsomes using midazolam as substrate to IC50 for antimycobacterial activity against Mycobacterium tuberculosis Erdman. It counts as toxicity. Conditions: probe midazolam, read-out: Ratio IC50.
The test system of data set [11] is CYP3A4. The experiment in a line: Selectivity index, ratio of IC50 for CYP3A4 in human liver microsomes using testosterone as substrate to IC50 for antimycobacterial activity against Mycobacterium tuberculosis Erdman. The settings on record: probe testosterone, read-out: Ratio IC50. The class given is toxicity.
The nature of data set [12]: Solubility of compound in tween-free sauton's medium. The class given is physicochemical.

Calls of active or inactive are those of the source. No cut-off for these calls is given here. Bounds are passed on as bounds.

For the compound `CC(C)(C)c1ccc(-c2nnc(SCc3cc(=O)n4c(c3C3CC3)SCC4C(=O)O)o2)cc1` (racemic), the Papp A→B at 2 µM in [1] is 0.88 ×10⁻⁶ cm/s. For the same compound, the Ratio in data set [2] was 1.5. In addition, the IC50 on Cytochrome P450 3A4 [3] and on Cytochrome P450 3A4 [4] was greater than 100 µM each time.

Regarding `O=C(O)C1CSc2c(C3CC3)c(-c3cc(-c4ccc5ccccc5c4)no3)cc(=O)n21.c1c[nH]cn1` (racemic), in data set [5], the CC50 at 72 h is greater than 250 µM. In addition, the figures for the selectivity ratio (in data set [6]; with CYP3A4 [10]; with CYP3A4 [11]) were 168, no less than 16 and no less than 16, respectively. Further, the inhibition entry in [7] was “inactive”. For the same compound, the outcome in data set [8] and in data set [9] was Active. The Activity entry with RAW264.7 was “Non-Toxic”.

As for `O=C(O)C1CSc2c(C3CC3)c(Cc3cccc4ccccc34)cc(=O)n21.c1c[nH]cn1` (racemic), the Activity entry in the data set on RAW264.7 was “Non-Toxic”. Further, the selectivity ratio in the data set on CYP3A4 [10] and in the data set on CYP3A4 [11] was no less than 16 in each case.

Turning to `O=C(O)C1CSc2c(C3CC3)c(CSc3nnc(-c4cccc(C(F)(F)F)c4)o3)cc(=O)n21` (racemic), in data set [12], the solubility result was “Insoluble”.

For the compound `CC(C)(C)c1ccc(-n2cc(-c3cc(=O)n4c(c3C3CC3)SCC4C(=O)O)nn2)cc1` (racemic), the IC50 on Cytochrome P450 3A4 [3] and at Cytochrome P450 3A4 [4] was greater than 100 µM in each case.

Take `O=C(O)C1CSc2c(C3CC3)c(-c3cc(-c4ccccc4)no3)cc(=O)n21` (racemic): in [12], the solubility result is given as “Insoluble”.

The values above are taken from ChEMBL document CHEMBL5360619.
